# Reference: article PMC4547606 (Bioorganic & medicinal chemistry, 2015)
# Several values for one entry are separate records, joined by “and”; a condition that tells them apart may be missing. Identical values can stand only once.
# Columns and labels:
# [1] = target: human CB2 receptor (Homo sapiens, UniProt P34972); assay: CB2 calcium mobilization assay, antagonist screen at 10 μM; assay type: cell-based; settings: read-out: CB2 % Inhibition of CP55,940, compound at 10 μM; percent inhibition of CP55,940 EC80 (100 nM); mean ± SEM, at least two independent experiments in duplicate
# [2] = target: T1, human CB1 receptor (Homo sapiens, UniProt P21554); assay: CB1 calcium mobilization assay, antagonist; assay type: cell-based; settings: ratio of CB1 IC50 values
# In short: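 CHO-RD-HGA16 cells stably expressing human CB1 were plated overnight (37°C, 5% CO2), then Calcium 5 dye-loaded for 45 min at 37°C in HBSS/20 mM HEPES/2.5 mM probenecid, pH 7.4. Test compound dilutions were pre-incubated 15 min at 37°C. CP55,940 at EC80 was added at 10 s, and fluorescence was read every 1 s for 90 s. IC50 came from three-parameter logistic fits; at least three independent experiments in duplicate.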
# [3] = target: T1, human CB1 receptor; assay: CB1 calcium mobilization assay, modulation experiments; assay type: cell-based; settings: Figure 2
# In short: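 CHO-RD-HGA16 cells stably expressing human CB1, plated the day before and kept overnight at 37°C, 5% CO2. Loaded with Calcium 5 dye for 45 min at 37°C in HBSS, 20 mM HEPES, 2.5 mM probenecid, pH 7.4. Pre-treated 15 min at 37°C with one test compound concentration, then serial CP55,940 dilutions added at 10 s. Fluorescence read every 1 s for 90 s.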
# [4] = system: mice; settings: cited from earlier work
# [5] = system: rats; settings: cited from earlier work
# [6] = system: over forty GPCRs; settings: including GPCRs commonly involved in drug addictions; cited from earlier work
# [7] = system: rats; settings: cited from earlier work; remark: listed apart in the source
# Sequence of human CB2 receptor (P34972 whole entry): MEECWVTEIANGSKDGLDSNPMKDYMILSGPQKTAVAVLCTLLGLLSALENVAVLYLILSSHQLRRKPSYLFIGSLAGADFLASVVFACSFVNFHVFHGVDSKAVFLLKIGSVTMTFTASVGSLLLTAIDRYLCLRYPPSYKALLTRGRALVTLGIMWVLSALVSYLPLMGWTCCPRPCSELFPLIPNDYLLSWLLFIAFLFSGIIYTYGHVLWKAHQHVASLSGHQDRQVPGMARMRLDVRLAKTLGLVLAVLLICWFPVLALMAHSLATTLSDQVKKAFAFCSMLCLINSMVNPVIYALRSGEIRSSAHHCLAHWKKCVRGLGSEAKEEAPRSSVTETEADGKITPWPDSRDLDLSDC
# T1 sequence (P21554 whole entry): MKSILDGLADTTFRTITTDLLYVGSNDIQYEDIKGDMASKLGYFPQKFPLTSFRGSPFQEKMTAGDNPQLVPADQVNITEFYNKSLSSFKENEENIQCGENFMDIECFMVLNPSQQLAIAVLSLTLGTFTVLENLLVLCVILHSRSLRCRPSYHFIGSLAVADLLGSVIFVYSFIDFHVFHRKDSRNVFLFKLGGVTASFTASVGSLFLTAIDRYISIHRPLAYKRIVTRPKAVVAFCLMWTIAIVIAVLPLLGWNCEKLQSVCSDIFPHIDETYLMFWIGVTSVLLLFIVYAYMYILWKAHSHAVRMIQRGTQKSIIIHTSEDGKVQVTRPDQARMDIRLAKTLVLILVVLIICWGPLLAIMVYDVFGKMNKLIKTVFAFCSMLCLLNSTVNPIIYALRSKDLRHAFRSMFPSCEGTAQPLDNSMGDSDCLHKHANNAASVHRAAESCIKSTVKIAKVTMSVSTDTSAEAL
SMILES,inhibition at 10 µM [1] [%],other results
"CCc1c(C(=O)NCCc2ccc(OC)cc2)[nH]c2ccc(Cl)cc12 [Compound 26, 5-Chloro-N-[2-(4-methoxyphenyl)ethyl]-3-ethyl-1H-indole-2-carboxamide]",-11.2 ± 19.6,–
"CCCCCCNc1ccc(CCNC(=O)c2[nH]c3ccc(Cl)cc3c2CC)cc1 [Compound 19, 5-Chloro-N-{2-[4-(hexylamino)phenyl]ethyl}-3-ethyl-1H-indole-2-carboxamide]",-35 ± 4.6,–
"CCc1c(C(=O)NCCc2ccc(N3CCCCC3)cc2)[nH]c2ccc(F)cc12 [Compound 46, 5-Fluoro-3-ethyl-N-{2-[4-(piperidin-1-yl)phenyl]ethyl}-1H-indole-2-carboxamide]",-33.1 ± 16.3,–
"CCCN(CCC)c1ccc(CCNC(=O)c2[nH]c3ccc(Cl)cc3c2CC)cc1 [Compound 18, 5-Chloro-N-{2-[4-(dipropylamino)phenyl]ethyl}-3-ethyl-1H-indole-2-carboxamide]",-37.4 ± 6.8,–
"CCc1c(C(=O)NCCc2ccc(N(C)C)cc2)[nH]c2ccc(Cl)cc12 [Compound 16, 5-Chloro-N-{2-[4-(dimethylamino)phenyl]ethyl}-3-ethyl-1H-indole-2-carboxamide]",-12.7 ± 2.8,–
"CCN(CC)c1ccc(CCNC(=O)c2cc3cc(F)ccc3[nH]2)cc1 [Compound 44, 5-Fluoro-N-{2-[4-(diethylamino)phenyl]ethyl}-1H-indole-2-carboxamide]",-23.8 ± 5.2,–
"CCc1c(C(=O)Nc2cccc(-c3cccc(N(C)C)n3)c2)[nH]c2ccc(Cl)cc12 [Compound 35, 5-Chloro-N-{3-[6-(dimethylamino)pyridin-2-yl]phenyl}-3-ethyl-1H-indole-2-carboxamide]",-19.2 ± 11.5,–
"CCc1c(C(=O)N2CCN(c3ccc(Cl)cc3)CC2)[nH]c2ccc(Cl)cc12 [Compound 37, 5-Chloro-2-[4-(4-chlorophenyl)piperazine-1-carbonyl]-3-ethyl-1H-indole]",-31.1 ± 18.8,–
"CCN(CC)c1ccc(CCNC(=O)c2cc3cc(Cl)ccc3[nH]2)cc1 [Compound 45, 5-Chloro-N-{2-[4-(diethylamino)phenyl]ethyl}-1H-indole-2-carboxamide]",–,"fold more potent than compound 1 (CB1 IC50) [2]: ~10 fold; fold more potent than compound 3 (CB1 IC50) [2]: ~ 2.5 fold and 2.5 fold; fold more potent than compound 17 (CB1 IC50) [2]: 6 fold; Effect on Emax of agonist CP55,940 [3]: dose-dependently decreased the Emax"
"CCN(CC)c1ccc(CCNC(=O)c2[nH]c3ccc(F)cc3c2C)cc1 [Compound 43, 5-Fluoro-N-{2-[4-(diethylamino)phenyl]ethyl}-3-methyl-1H-indole-2-carboxamide]",-21.8 ± 6.5,–
"CCc1c(C(=O)NCCc2ccc(N(CC)CC)cc2)[nH]c2ccc(F)cc12 [Compound 42, 5-Fluoro-N-{2-[4-(diethylamino)phenyl]ethyl}-3-ethyl-1H-indole-2-carboxamide]",-25.7 ± 10.7,–
"CCc1c(C(=O)N2CCN(c3ccccc3)CC2)[nH]c2ccc(Cl)cc12 [Compound 36, 5-Chloro-3-ethyl-2-(4-phenylpiperazine-1-carbonyl)-1H-indole]",-28 ± 25.9,–
"CCc1c(C(=O)NCCc2ccc(N(CC)CC)cc2)[nH]c2ccc(Cl)cc12 [Compound 17, 5-Chloro-N-{2-[4-(diethylamino)phenyl]ethyl}-3-ethyl-1H-indole-2-carboxamide]",–,fold more potent than compound 1 (CB1 IC50) [2]: 2 fold
"CCc1c(C(=O)NCCc2ccc(N3CCCCC3)cc2)[nH]c2ccc(Cl)cc12 [Compound 1, Org27569]",-16.4 ± 1.8,"Anorectic effect, mechanism [4]: anorectic effect through non-CB1 specific mechanisms; Effect on CB1 agonist-induced effects (antinociception, catalepsy, hypothermia) [4]: did not enhance or block; Cue- and drug-induced reinstatement of cocaine- and methamphetamine-seeking behavior [5]: dose-related attenuation; Pharmacological selectivity against over forty GPCRs [6]: high pharmacological selectivity; Effect on Emax of agonist CP55,940 [3]: dose-dependently decreased the Emax; Effect in catalepsy and antinociception [7]: negative results; Effect on hypothermic effects of CB1 receptor agonists CP55940 and anandamide [7]: attenuated the hypothermic effects"
"CCc1c(C(=O)NCCc2ccc(N(C)C)cc2)[nH]c2ccc(F)cc12 [Compound 3, Org27759, reference compound]",-20.4 ± 2.4,"Effect on Emax of agonist CP55,940 [3]: dose-dependently decreased the Emax"
"CCc1c(C(=O)NCCc2ccc(C(C)(C)C)cc2)[nH]c2ccc(Cl)cc12 [Compound 27, 5-Chloro-N-[2-(4-tert-butylphenyl)ethyl]-3-ethyl-1H-indole-2-carboxamide]",-18 ± 35.4,–
